Experimental data as given in the array DNA melting data of Ke et al. (doi:10.1101/2024.01.08.574731).

Experiments:
[1] = folding enthalpy; higher = less favourable; fluorescence melt of hairpins on a sequencing array, two-state fit; conditions: sodium 0.088 M
Procedure, shortened: (§1)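 Two-state fits, bootstrapped, provided melting temperature and folding enthalpy from Cy3 fluorescence normalised to pre-quench Cy3 and to control constructs. Library hairpins with annealed Cy3 and quencher oligos were imaged on a sequenced MiSeq flow cell in 50 mM Na-HEPES pH 8.0, 25 mM NaCl, at 2.5 °C intervals up to 60 °C. Four replicates were combined with inverse-variance weighting. A 9.35 °C upward shift was applied to fitted temperatures to match UV melts.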

[2] = melting temperature; fluorescence melt of hairpins on a sequencing array, two-state fit, raised by 9.35 °C to match UV melts; conditions: sodium 0.088 M
Procedure, shortened: as §1

Sequence	folding enthalpy [1]	Tm [2]
GATCTAGAAGTAGATC ((((((....))))))	-27.6 kcal/mol	39.9 °C
GGGCTCGAAAGAGCTCCC ((((((....)))..)))	-10.6 kcal/mol	50 °C
GGCAGCTCGAAAGAGGCC (((..(((....))))))	-17.4 kcal/mol	47.3 °C
GGGGGCGGAAACGCCCTC (.(((((....))))).)	-11.6 kcal/mol	63.4 °C
GGGTAGCGAAAGCTCCC (((.(((....))))))	-40.3 kcal/mol	53.6 °C
GATCAGGGGCTGATC ((((((...))))))	-27.4 kcal/mol	47.5 °C
GTGCGTGGAAACACGCGC (.(((((....))))).)	-18 kcal/mol	65.9 °C
GCGGATTCCCGC ((((....))))	-20.8 kcal/mol	55 °C
GCCTTGCGAAAGCAACGC ((.((((....)))).))	-14.3 kcal/mol	54.7 °C
GTACAGCCGAAAGGCTAC (((..(((....))))))	-7.38 kcal/mol	27.2 °C
GCTCGAGGAAACTTGAGC ((((.((....)).))))	-37.8 kcal/mol	50.8 °C
CGTTTCGGAAACGAGACG (((.(((....))).)))	-24.9 kcal/mol	49.1 °C
GTCCTCGAAAGAGAAGAC ((((((....)))..)))	-19.8 kcal/mol	32.2 °C
GCGAAACGAAAGTTACGC (((.(((....))).)))	-40.1 kcal/mol	58.6 °C
GCCGATGCGAAAGCAGGC (((..(((....))))))	-20.1 kcal/mol	58.5 °C
GATCGAGCTATCGATC ((((((....))))))	-43.4 kcal/mol	58.4 °C
GTTAGTGGAAACACCAAC (((.(((....))).)))	-13.3 kcal/mol	29.3 °C
GTAAACACGAAAGTGTAC (((..(((....))))))	-11.7 kcal/mol	31.2 °C
GCACAGCGAAAGCTTGGC ((..(((....)))..))	-15.4 kcal/mol	47.5 °C
GCCATCACGAAAGTGGGC (((..(((....))))))	-19.4 kcal/mol	47.2 °C
GATCACTTGTGTGATC ((((((....))))))	-40.4 kcal/mol	56.1 °C
GTGTCGCGAAAGCGCCAC (((.(((....))).)))	-25.7 kcal/mol	57.7 °C
GGTTAACGAAAGTTTACC (((.(((....))).)))	-33.3 kcal/mol	45.2 °C

Sequence	folding enthalpy [1]	Tm [2]
GTACTGTCGAAAGACTAC (((..(((....))))))	-10.3 kcal/mol	26.4 °C
AACTTGAAAAAGTT (((((....)))))	-14.2 kcal/mol	30.4 °C
GGGCGTGGAAACACGCTC (.(((((....))))).)	-14.5 kcal/mol	62.4 °C
GCCTAGCGAAAGCTTCGC ((..(((....)))..))	-7.98 kcal/mol	44.6 °C
GGGAGACCGAAAGGTCCC (((..(((....))))))	-12.8 kcal/mol	53.2 °C
GGAGTCGGAAACGACTTC (.(((((....))))).)	-25.6 kcal/mol	55.5 °C
GTCACCGAAAGGTGGGAC ((((((....)))..)))	-9.56 kcal/mol	39 °C
GATCATTAGCATGATC ((((((....))))))	-32.6 kcal/mol	44.2 °C
GATCTCAATGGAGATC ((((((....))))))	-40.6 kcal/mol	51.5 °C
GACTAACCGAAAGGTGTC (((..(((....))))))	-18.3 kcal/mol	41.4 °C
GCACAGGGAAACTTGTGC (((((.(....).)))))	-34.7 kcal/mol	52.1 °C
GATCTACGCATAGATC ((((((....))))))	-28.5 kcal/mol	42.7 °C
GATCCTTTCGAGGATC ((((((....))))))	-38.7 kcal/mol	53.8 °C
CGGTCGGAAACGAGGCCG ((((((....)))..)))	-23.7 kcal/mol	41.5 °C
GATCCAACCTGGATC ((((((...))))))	-31 kcal/mol	50.4 °C
GCCGAATCGAAAGATGGC (((..(((....))))))	-26.3 kcal/mol	46.2 °C
GATTTCGGAAACGAAACC (.(((((....))))).)	-19.6 kcal/mol	35.8 °C
GATTCACGAAAGTGCATC (((.(((....))).)))	-26.4 kcal/mol	40.2 °C
GTCCGGCGAAAGCCAGAC (((.(((....))).)))	-27.5 kcal/mol	50.7 °C
GGAGAAGAAATTCTCC ((((((....))))))	-27.7 kcal/mol	47.7 °C
GTCAATGGAAACACTGAC ((((.((....)).))))	-22.1 kcal/mol	34.5 °C
GATCTACACTTAGATC ((((((....))))))	-44.7 kcal/mol	43.4 °C
GCTGAAGGAAACTTCAAC (.(((((....))))).)	-18 kcal/mol	29.8 °C

Sequence	folding enthalpy [1]	Tm [2]
GCCTCTTCGAAAGAAGGC (((..(((....))))))	-14.8 kcal/mol	39.4 °C
GTCGAGGCGAAAGCCGAC (((..(((....))))))	-9.98 kcal/mol	51 °C
GGCGGTGGAAACGTCGCC ((((..(....)..))))	-33.8 kcal/mol	53.9 °C
GAATTCGGAAACGAGTTC (((.(((....))).)))	-32.5 kcal/mol	43.9 °C
GAACACGAAAGTGCGTTC ((((((....)))..)))	-13 kcal/mol	31.2 °C
GCGCATTCGAAAGAACGC (((..(((....))))))	-18.8 kcal/mol	41.4 °C
GCACATGAAAATGTGC ((((((....))))))	-39.8 kcal/mol	62.4 °C
GATCGAAAACTCGATC ((((((....))))))	-30.3 kcal/mol	47.2 °C
GATCTTAACAAGATC ((((((...))))))	-31.9 kcal/mol	45.6 °C
GATCAACATTTGATC ((((((...))))))	-31.1 kcal/mol	38.2 °C
GGGGTGAAAACCCC (((((....)))))	-21.1 kcal/mol	66.6 °C
GCCATTCGAAAGAAGGGC (((.(((....))).)))	-41 kcal/mol	59.4 °C
GACAGCGAAAGCTCTGTC ((((((....)))..)))	-15.2 kcal/mol	39.6 °C
GGGCCAGGAAACTGGCTC (.(((((....))))).)	-16.1 kcal/mol	61 °C
GTAACCGAAAGGTAATAC ((((((....)))..)))	-11.9 kcal/mol	23.8 °C
GTTTAGCGAAAGCTCAAC (((.(((....))).)))	-20.6 kcal/mol	41.7 °C
GTCATGCGAAAGCACGAC (((.(((....))).)))	-27.5 kcal/mol	52.3 °C
GCCTACGGAAACATAGGC (((((.(....).)))))	-28.9 kcal/mol	40.3 °C
GGTCGCGAAAGCGTTACC ((((((....)))..)))	-14.6 kcal/mol	41.4 °C
GCACAGCGAAAGCATTGC (((..((....))..)))	-14.4 kcal/mol	38.2 °C
GCTTACCGAAAGGTTAGC (((.(((....))).)))	-35 kcal/mol	52.8 °C
GAAACCGGAAACGGTTTC (((((((....)))))))	-39 kcal/mol	65.7 °C
GATCAATACATTGATC ((((((....))))))	-37.3 kcal/mol	49.2 °C
